The subject of experiment [1] is T47D. The experiment can be described thus: Cytotoxicity against human T47D cells assessed as inhibition of cell viability incubated for 72 hrs by MTS assay. Type of experiment: functional, cell-based. Put shortly:
(§1)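 Untreated cells were seeded at 5,000 cells/well in 96-well plates and run as the control. They were exposed in triplicate for 72 h to graded doxorubicin, bleomycin, cisplatin, paclitaxel or methotrexate (nmol/L range). Viability was read by MTS assay and IC50 was calculated.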
Background: Tetrazolium assays rely on reduction of a dye to a coloured formazan, in cell work by metabolically active cells.

Experiment [2] concerns ZR-75-1. Nature of the experiment: Cytotoxicity against human ZR-75-1 cells assessed as inhibition of cell viability incubated for 72 hrs by MTS assay. Format: functional, cell-based. The method, boiled down:
as §1

Experiment [3] has as its system ZR-75-1. The experiment can be described thus: Induction of polyploidy in human ZR-75-1 cells at 5 uM incubated for 72 hrs by microscopic analysis. Type of experiment: functional, cell-based. The method, boiled down:
(§2)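 Cells stained with Hema-3 and photographed under a light microscope with CCD camera. Polyploid cells scored as percent of the population.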

The test system of experiment [4] is MCF7. Nature of the experiment: Induction of polyploidy in human MCF7 cells at 5 uM incubated for 72 hrs by microscopic analysis. Type of experiment: functional, cell-based. Put shortly:
as §2

For experiment [5], the system named is T47D. The experiment can be described thus: Induction of polyploidy in human T47D cells at 5 uM incubated for 72 hrs by microscopic analysis. Type of experiment: functional, cell-based. Put shortly: as §2
Experiment [6] relates to T47D. The experiment can be described thus: Induction of cell cycle arrest in human T47D cells at 5 umol/L preincubated for 24 hrs followed by extensive compound washout and subsequent culturing in compound-free media measured for 60 to 120 mins by immunofluorescence staining based analysis. The note with it: dose 5.0 µmol/L. Type of experiment: functional. Put shortly: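 T-47D cells were treated at 37°C with 5 µmol/L for 24 h, washed extensively, then cultured in DMEM with 10% FBS for 30, 60 and 120 min. α- and γ-tubulin were detected by immunofluorescence with DAPI, imaged at 400×. The control was a 24 h preincubation with 5 µmol/L RO-3306. One of 2 experiments.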

Experiment [7] concerns the target Hepatocyte growth factor receptor (Homo sapiens, UniProt P08581). Nature of the experiment: Inhibition of MET (unknown origin).
The target in experiment [8] is Macrophage-stimulating protein receptor (Homo sapiens, UniProt Q04912). The experiment can be described thus: Inhibition of RON (unknown origin).
Macrophage-stimulating protein receptor, sequence (Q04912 25-304 limits assumed): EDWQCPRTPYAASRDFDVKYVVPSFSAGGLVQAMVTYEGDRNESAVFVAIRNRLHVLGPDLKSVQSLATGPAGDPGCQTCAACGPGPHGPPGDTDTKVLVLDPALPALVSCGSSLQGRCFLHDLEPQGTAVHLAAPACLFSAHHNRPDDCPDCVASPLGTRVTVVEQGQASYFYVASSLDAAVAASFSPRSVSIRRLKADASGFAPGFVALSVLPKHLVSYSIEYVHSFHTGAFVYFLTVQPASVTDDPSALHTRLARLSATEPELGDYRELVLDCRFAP
Macrophage-stimulating protein receptor, sequence (Q04912 310-1400 limits assumed): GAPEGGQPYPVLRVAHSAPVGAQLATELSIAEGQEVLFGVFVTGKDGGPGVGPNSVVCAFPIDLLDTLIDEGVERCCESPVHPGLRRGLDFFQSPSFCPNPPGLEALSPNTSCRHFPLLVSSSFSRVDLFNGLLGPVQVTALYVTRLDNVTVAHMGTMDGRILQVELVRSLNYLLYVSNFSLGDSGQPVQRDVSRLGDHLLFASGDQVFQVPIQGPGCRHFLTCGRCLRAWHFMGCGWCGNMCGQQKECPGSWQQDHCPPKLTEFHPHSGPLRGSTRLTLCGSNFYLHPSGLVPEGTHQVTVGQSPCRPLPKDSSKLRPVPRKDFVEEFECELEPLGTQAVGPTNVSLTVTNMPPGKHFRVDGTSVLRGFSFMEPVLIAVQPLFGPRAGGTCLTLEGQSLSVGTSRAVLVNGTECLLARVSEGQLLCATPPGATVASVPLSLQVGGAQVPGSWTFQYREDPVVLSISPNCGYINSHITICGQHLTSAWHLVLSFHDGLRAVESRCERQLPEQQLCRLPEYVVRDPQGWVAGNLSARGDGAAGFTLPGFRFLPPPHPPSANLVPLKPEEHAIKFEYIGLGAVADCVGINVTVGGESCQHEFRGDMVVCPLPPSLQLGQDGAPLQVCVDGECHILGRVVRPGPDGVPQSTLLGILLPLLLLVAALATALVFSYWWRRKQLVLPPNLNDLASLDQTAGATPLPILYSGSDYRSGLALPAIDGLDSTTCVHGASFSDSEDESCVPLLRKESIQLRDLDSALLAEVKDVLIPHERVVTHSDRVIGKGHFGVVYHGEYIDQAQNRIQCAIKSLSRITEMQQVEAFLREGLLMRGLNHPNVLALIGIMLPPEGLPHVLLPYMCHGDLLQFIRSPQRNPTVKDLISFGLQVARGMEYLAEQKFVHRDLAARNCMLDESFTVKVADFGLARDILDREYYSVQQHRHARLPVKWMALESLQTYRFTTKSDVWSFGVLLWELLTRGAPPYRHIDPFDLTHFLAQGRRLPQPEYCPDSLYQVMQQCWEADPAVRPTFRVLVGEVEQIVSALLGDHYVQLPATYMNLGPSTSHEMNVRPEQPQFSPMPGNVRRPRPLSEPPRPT

The source made the active and inactive calls. The calls are words filed in the database; no cut-off is given here.

Hepatocyte growth factor receptor, sequence (P08581 whole entry): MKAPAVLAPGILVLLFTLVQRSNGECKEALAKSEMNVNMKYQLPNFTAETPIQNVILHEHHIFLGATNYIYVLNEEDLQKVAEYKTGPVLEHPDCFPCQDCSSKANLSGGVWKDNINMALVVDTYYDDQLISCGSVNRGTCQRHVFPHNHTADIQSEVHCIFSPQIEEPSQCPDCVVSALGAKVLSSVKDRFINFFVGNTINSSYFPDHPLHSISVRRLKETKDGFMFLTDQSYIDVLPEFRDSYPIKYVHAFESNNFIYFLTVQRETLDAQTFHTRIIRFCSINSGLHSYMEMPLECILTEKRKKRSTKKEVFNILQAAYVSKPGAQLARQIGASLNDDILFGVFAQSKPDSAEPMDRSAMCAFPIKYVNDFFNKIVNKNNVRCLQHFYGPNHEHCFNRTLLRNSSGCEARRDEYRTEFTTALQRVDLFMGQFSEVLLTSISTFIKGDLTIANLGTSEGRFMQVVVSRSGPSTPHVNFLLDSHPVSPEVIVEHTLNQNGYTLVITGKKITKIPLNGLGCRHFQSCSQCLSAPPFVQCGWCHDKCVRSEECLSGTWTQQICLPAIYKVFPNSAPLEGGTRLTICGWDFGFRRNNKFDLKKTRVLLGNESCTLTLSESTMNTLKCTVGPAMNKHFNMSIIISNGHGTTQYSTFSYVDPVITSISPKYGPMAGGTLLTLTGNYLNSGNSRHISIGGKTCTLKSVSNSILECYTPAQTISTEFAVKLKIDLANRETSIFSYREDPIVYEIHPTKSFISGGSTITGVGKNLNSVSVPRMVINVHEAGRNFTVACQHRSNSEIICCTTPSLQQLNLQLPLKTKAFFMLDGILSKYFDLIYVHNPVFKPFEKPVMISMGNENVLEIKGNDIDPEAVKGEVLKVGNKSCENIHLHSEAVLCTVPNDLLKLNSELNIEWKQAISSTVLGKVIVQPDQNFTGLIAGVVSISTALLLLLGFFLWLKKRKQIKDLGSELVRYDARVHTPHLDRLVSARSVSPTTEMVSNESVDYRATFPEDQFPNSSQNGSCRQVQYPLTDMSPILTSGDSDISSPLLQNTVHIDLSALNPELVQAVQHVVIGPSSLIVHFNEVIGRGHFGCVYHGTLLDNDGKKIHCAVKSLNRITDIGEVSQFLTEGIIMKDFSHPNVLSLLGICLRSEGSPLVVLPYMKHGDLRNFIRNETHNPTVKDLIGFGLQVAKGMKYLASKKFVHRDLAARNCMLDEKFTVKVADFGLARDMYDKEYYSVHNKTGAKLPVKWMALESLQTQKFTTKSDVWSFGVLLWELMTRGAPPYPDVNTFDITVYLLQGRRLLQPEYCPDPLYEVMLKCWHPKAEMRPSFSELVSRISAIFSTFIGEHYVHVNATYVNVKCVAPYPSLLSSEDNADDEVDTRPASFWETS

On to BLEOMYCIN, for which the values for the IC50 in experiment [1] (t47d) and in experiment [2] (zr-75-1) were 0.129 µM and 0.165 µM, respectively.
Take `CC(=O)O[C@H]1C(=O)[C@@]2(C)[C@H]([C@H](OC(=O)c3ccccc3)[C@]3(O)C[C@H](OC(=O)[C@H](O)[C@@H](NC(=O)c4ccccc4)c4ccccc4)C(C)=C1C3(C)C)[C@]1(OC(C)=O)CO[C@@H]1C[C@@H]2O` [PACLITAXEL]: the concentration for half-maximal inhibition (IC50) (as a rule, the point on the concentration scale where inhibition reaches its midpoint) was 0.004 µM in experiment [1] (Homo sapiens, T47D, 72 h) and 0.0062 µM in experiment [2] (Homo sapiens, ZR-75-1, 72 h).
Take `Cc1[nH]c(/C=C2\C(=O)Nc3ccc(S(=O)(=O)Cc4c(Cl)cccc4Cl)cc32)c(C)c1C(=O)N1CCC[C@@H]1CN1CCCC1`: the result in experiment [3], in experiment [4] and in experiment [5] was inactive.
`O=C1N=C(NCc2cccs2)S/C1=C\c1ccc2ncccc2c1`: in experiment [6], the outcome was inactive.
For `COc1cccc2c1C(=O)c1c(O)c3c(c(O)c1C2=O)C[C@@](O)(C(=O)CO)C[C@@H]3O[C@H]1C[C@H](N)[C@H](O)[C@H](C)O1` [DOXORUBICIN], the concentration for half-maximal inhibition (IC50) in experiment [1] (Homo sapiens, T47D, 72 h) turned out to be 0.264 µM; in experiment [2] (Homo sapiens, ZR-75-1, 72 h), 0.453 µM.
For `CN(Cc1cnc2nc(N)nc(N)c2n1)c1ccc(C(=O)N[C@@H](CCC(=O)O)C(=O)O)cc1` [METHOTREXATE] the same measures were 0.0644 µM and 0.066 µM.
Regarding `COc1ccc2c(Oc3ccc(NC(=O)c4c(C)n(CC(C)(C)O)n(-c5ccccc5)c4=O)cc3F)ccnc2c1`, the outcome in experiment [3], in experiment [4] and in experiment [5] was inactive. Also, the half-inhibitory concentration (IC50) in experiment [7] came to 0.004 µM; in experiment [8] it was 0.009 µM.

The record behind these values is ChEMBL document CHEMBL5653613 (Mol Cancer Ther, 2013).
